Laboratory results from article PMC7891373 (Clinical Pharmacology in Drug Development, 2020).
Read-outs that look alike come from different tables or passages of the source. Marks after values point to notes of the source that are not given here.

Legend:
[1] = assay type: in vivo, human; details: single oral dose, fasted; for AUC / AUC(0-t) / half-life / Tmax: male, human, plasma, po; for AUC: AUC0‐∞; for AUC(0-t): AUClast, AUC24h; for Tmax: n=24, median (min-max)
Method in brief: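 Healthy Japanese men aged 20–45 y with BMI 18.5 to <30.0 kg/m2, in an open-label randomized 2-period crossover. The 25-mg cohort was split into tablet→capsule and capsule→tablet sequences of 12, each a single fasted oral dose, with a washout of at least 28 days. Venous blood was drawn predose and 0.25–24 h post-dose. Plasma test compound was measured by validated LC-MS/MS (LLOQ 10.0 ng/mL). Parameters came from individual concentration-time profiles (AUClast = AUC24h), giving tablet/capsule geometric mean ratios.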

[2] = Safety and tolerability assessment in the phase 1 study; assay type: in vivo, human; details: single oral dose 25 or 50 mg, tablet and capsule
Method in brief: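 Healthy Japanese men received single fasted oral 25- or 50-mg tablet and capsule doses in a crossover design, confined at the site around each dose. The safety set was all subjects given at least 1 dose. Adverse events were assessed by clinical interview, physical examination, 12-lead ECG and routine laboratory tests from start of treatment to end of follow-up. Each was coded by MedDRA 17.0 (Japanese) and graded for severity, seriousness and causality.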

[3] = tested on: CYP2C8; details: in vitro; cited from earlier work
[4] = tested on: CYP2C9; details: in vitro; cited from earlier work
[5] = cited from earlier work

## Cc1c(Cl)c(C)[n+]([O-])c(Cl)c1-c1noc(-c2cc(O)c(O)c([N+](=O)[O-])c2)n1 [Opicapone]
[1]; 25 mg, opicapone 25 mg tablet, n=23, mean ± SD
  AUC: 2530 ± 581 ng·h/mL
[1]; 25 mg, opicapone 25 mg tablet, n=24, mean ± SD
  AUC(0-t): 2480 ± 586 ng·h/mL
[1]; 25 mg, t1/2, opicapone 25 mg tablet, n=23, mean ± SD
  half-life: 0.729 ± 0.173 h
[1]; 25 mg, opicapone 25 mg tablet
  Tmax: 2 h
[1]; 50 mg, opicapone 50 mg capsule, n=23, mean ± SD
  AUC: 4210 ± 1620 ng·h/mL
[1]; 50 mg, opicapone 50 mg capsule, n=24, mean ± SD
  AUC(0-t): 4080 ± 1650 ng·h/mL
[1]; 50 mg, t1/2, opicapone 50 mg capsule, n=23, mean ± SD
  half-life: 1.18 ± 0.477 h
[1]; 50 mg, opicapone 50 mg capsule
  Tmax: 2 h
[1]; opicapone 25 mg capsule, n=24, mean ± SD
  CL/F: 12.9 ± 5.31 L/h
[1]; opicapone 25 mg tablet, n=23, mean ± SD
  CL/F: 10.6 ± 3.50 ^b L/h
[1]; opicapone 25 mg, n=24
  Geometric Mean Ratio (Tablets/Capsules) of AUC0‐∞: 1.19
  Geometric Mean Ratio (Tablets/Capsules) of AUClast: 1.18
  Geometric Mean Ratio (Tablets/Capsules) of Cmax: 1.24
[1]; opicapone 50 mg capsule, n=23, mean ± SD
  CL/F: 13.6 ± 5.09 ^b L/h
[1]; opicapone 50 mg tablet, n=23, mean ± SD
  CL/F: 10.4 ± 3.20 L/h
[1]; opicapone 50 mg, n=23
  Geometric Mean Ratio (Tablets/Capsules) of AUC0‐∞: 1.27
[1]; opicapone 50 mg, n=24
  Geometric Mean Ratio (Tablets/Capsules) of AUClast: 1.28
  Geometric Mean Ratio (Tablets/Capsules) of Cmax: 1.42
[2]; any group, study period
  Serious adverse events: no serious adverse events
[2]; healthy Japanese subjects
  Tolerability: well tolerated
[3]
  CYP2C8 inhibition: weak, reversible inhibitor
[4]
  CYP2C9 inhibition: weak, reversible inhibitor

## Cc1nc(Cl)c(-c2noc(-c3cc(O)c(O)c([N+](=O)[O-])c3)n2)c(C)c1Cl [BIA 9–1079]
[5]; not assessed in this study
  half-life of metabolite: short

## Cc1c(Cl)c(C)[n+]([O-])c(Cl)c1-c1noc(-c2cc(OS(=O)(=O)O)c(O)c([N+](=O)[O-])c2)n1 [BIA 9–1103]
[5]; especially following repeated dosing
  half-life of metabolite: relatively long
